Screening results deposited in PubChem BioAssay by several laboratories.
Most compounds without a hit are left out; they make up all but 4% or so of the library.
MPTP inh: permeability transition pore inhibition; inhibition, % at 10 µM; isolated mouse mitochondria, Ca2+ swelling absorbance, 30 min; AID 602449; 360,000 compounds, 1.4% hits;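 active means inhibition of 50% or more, scaled per plate between neutral and stimulator controls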;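 further: 0% = DMSO wells given calcium and 100% = 1 mM EGTA wells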
DAGLB inhibitor: diacylglycerol lipase beta (human) inhibition; HEK293T DAGLB membrane lysate, EnzChek fluorogenic substrate; inhibition, % at 5.17 µM; 340,000 compounds, 0.059% hits; AID 504411; in the data active means inhibition above about 34%;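 further: 0% = enzyme with vehicle and 100% = wells lacking enzyme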
TAAR1 antag: antagonists of human TAAR1 | Q96RJ0 | CHO RD-HGA16 TAAR1, Fluo-8 calcium fluorescence, antagonist | inhibition, % at 3 µM | 360,000 compounds, 1.5% hits | AID 624466;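 active means inhibition above a per-plate cutoff, the mean inhibition of test compounds on that plate plus 3 SD, cut at about 49% in these data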;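 further: 0% = DMSO plus EC80 beta-PEA response and 100% = DMSO alone without agonist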
Target sequence (Q96RJ0 whole entry, looked up): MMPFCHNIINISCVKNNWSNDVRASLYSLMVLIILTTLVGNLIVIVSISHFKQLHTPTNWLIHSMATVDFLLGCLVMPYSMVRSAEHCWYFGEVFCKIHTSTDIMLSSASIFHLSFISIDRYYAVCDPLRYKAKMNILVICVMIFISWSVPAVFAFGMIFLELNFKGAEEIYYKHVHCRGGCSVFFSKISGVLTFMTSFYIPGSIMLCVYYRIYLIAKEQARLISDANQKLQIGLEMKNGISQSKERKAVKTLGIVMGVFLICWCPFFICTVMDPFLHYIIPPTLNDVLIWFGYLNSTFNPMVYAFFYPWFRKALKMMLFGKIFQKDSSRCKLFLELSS
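Test system: RD-HGA16 CHO cells with stable hTAAR1 and Gα16 / Probe or stimulus: EC80 β-phenethylamine stimulus / Times: seeding 17-24 h prior, 75-min 37 °C, 30-min RT dye loading / Detection: Fluo-8 calcium-sensitive fluorescence / Read-out basis: % inhibition scaled between DMSO and EC80 PEA controls / Repeats: singlicate, one well per test compound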
GPR7 antag: human neuropeptides B/W receptor 1 antagonism | AID 1861 | P48145 | inhibition, % at 4.4 µM | GPR7-expressing cells, fluorescence antagonist assay | 290,000 compounds, 1.1% hits; in the data active means inhibition above about 16%, passing the limit was not always enough;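 further: cells stimulated with the agonist NPW; 0% = agonist with vehicle and 100% = vehicle without agonist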
TAAR1 agonist: agonists of human TAAR1 | Q96RJ0 | CHO RD-HGA16 TAAR1, Fluo-8 calcium fluorescence; vehicle wells 0%, saturating PEA agonist 100% | activation, % at 3 µM | 360,000 compounds, 0.99% hits;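 active means activation above the mean activation of all test compounds in the run plus 3 SD, cut at about 38% in these data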
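test system = CHO RD-HGA16 cells carrying human TAAR1 plus Gα16 | schedule = 17-24 h seeding, 75 min 37 °C dye, 30 min RT | compound dosing = 3 µM single concentration | control set = DMSO and PEA EC100 | replicates = n 1 | signal = Fluo-8 fluorescence, 5 s baseline then 140 s kinetic read | measure = percent activation vs PEA EC100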
TAAR1 nonsel count: nonselective antagonism, TAAR1 counter-screen. shares compounds with TAAR1 antag. counterscreen cell line, calcium fluorescence, antagonist mode. inhibition, % at 3 µM. 2,400 compounds, 77% hits; in the data active means inhibition above about 22%;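 further: CHO-Ga16 host cells stimulated with ATP at an EC80 level; 0% = agonist EC80 plus vehicle and 100% = vehicle without agonist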
TAAR1 antag conf: confirmation of human TAAR1 antagonists; AID 651785; 2,400 compounds, 40% hits; TAAR1-expressing cells, fluorescence antagonist read-out; inhibition, % at 3 µM; shares compounds with TAAR1 antag; in the data active means inhibition above about 49%;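 further: CHO-Ga16 host cells challenged with agonist PEA near its EC80; 0% = agonist at EC80 plus vehicle and 100% = vehicle with no agonist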
Ga16 ag counter: nonselective Ga16 agonism, counter-screen | shares compounds with TAAR1 antag | Ga16-expressing cells, calcium fluorescence, agonist counterscreen | activation, % at 3 µM | 2,400 compounds, 18% hits | AID 651953; in the data active means activation above about 12%;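 further: 0% = vehicle wells and 100% = saturating stimulus response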
TAAR1 ag count: counter-screen for human TAAR1 antagonists: TAAR1 agonists | hTAAR1 cell line, fluorescence activation, agonist mode | shares compounds with TAAR1 antag | AID 651955 | 2,400 compounds, 2% hits | activation, % at 3 µM; in the data active means activation above about 37%;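 further: CHO cells stably expressing TAAR1 with calcium dye readout; 0% = DMSO vehicle and 100% = full agonist response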
Starred values were filed as active, the others as inactive; / = not tested or not shown.

SMILES	MPTP inh	DAGLB inhibitor	TAAR1 antag	GPR7 antag	TAAR1 agonist	TAAR1 nonsel count	TAAR1 antag conf	Ga16 ag counter	TAAR1 ag count
COc1ccc(S(=O)(=O)c2cnc3ccc(OC)cc3c2N2CCC3(CC2)OCCO3)cc1	5	-3	72*	-17	13	25*	50*	8	6
N#CC1=C(N)C2=C(N3CCCCC3)CCCC2C1(C#N)C#N (centres undefined)	2	14	/	-7	/	/	/	/	/
Oc1ccc(N=Nc2ccc3c(c2)OCCO3)c2cccnc12	3	23	83*	-6	26	32*	31	3	8
CN(C)CCCN(C(=O)c1ccc(S(=O)(=O)N2CCc3ccccc32)cc1)c1nc2c(Cl)cccc2s1	5	-3	20	5	34	/	/	/	/
O=C(O)c1cc2nc(-c3cccs3)cc(C(F)(F)F)n2n1	-1	-1	0	1	7	/	/	/	/
O=C(/C=C/c1ccc(Cl)cc1)NCCc1ccccc1	2	-6	4	3	27	/	/	/	/
CCC(=O)NC(NC(=S)Nc1cccc2cccnc12)C(Cl)(Cl)Cl (centres undefined)	3	-4	-7	-15	3	/	/	/	/
COc1cccc(-c2ncn(CCc3ccccc3OC)c2CC(C)C)c1	/	/	62*	/	11	39*	49*	8	38*
NC(=O)c1nsc(C(=O)N(Cc2ccco2)C(C(=O)NC2CCCC2)c2ccc(O)cc2)c1N (centres undefined)	1	-1	53*	-9	9	22*	45	7	7
CCn1ccnc1CN(C)Cc1cn(-c2cccc(C)c2)nc1-c1cccc(F)c1	1	-2	-20	-10	6	/	/	/	/
CC(C)[C@@H](C(=O)N[C@@H](CCc1ccc(O)cc1)C(=O)O)N(C)C(=O)[C@H](CO)NC(=O)[C@@H](O)[C@H](N)CCCCCCCCl	-1	/	-1	/	1	/	/	/	/
Cc1nc(-c2c(C(F)(F)F)noc2-c2ccc(O)cc2O)cs1	0	-1	3	7	0	/	/	/	/
CCCCNc1c(-c2ccc(OC)c(Sc3ccc(OC)cc3)c2)nc2cnccn12	2	-1	75*	/	11	23*	57*	4	8
CCc1nc2ccc(C(=O)NCCc3ccccn3)cn2c1N(CC)CCOC	0	/	1	/	2	/	/	/	/
Cc1onc(-c2ccccc2)c1C(=O)NCc1ccc2c(c1)OCO2	0	0	-7	1	6	/	/	/	/
Cc1ccccc1C(=O)N1CCN(c2ccc(NC(=O)c3ccc4c(c3)OCO4)cc2)CC1	-2	2	53*	0	12	27*	45	9	8
CC(=O)Nc1ccc(NC(=O)CSc2ccccn2)cc1	-1	-2	7	4	0	/	/	/	/
COc1ccc(/C=N/Nc2nc(-c3ccc(C)cc3)c(NC(C)=O)s2)cc1	1	-1	51*	-8	0	7	42	1	4
C=CCn1c(COc2ccccc2)nnc1SCc1ccc(C#N)cc1	-2	-2	12	6	8	/	/	/	/
CCN(CC)S(=O)(=O)c1ccc(NC(=O)c2cc(-c3ccccc3)nc3ccccc23)cc1	8	-3	54*	-1	3	27*	35	8	-2
CC(=O)NCCNC(=O)Cn1nnc(-c2ccccc2)c1COc1ccc2ccccc2c1	0	/	20	/	2	/	/	/	/
Cc1ccc(S(=O)(=O)n2ccc3c(OCCOCCSCC(NC(=O)OC(C)(C)C)C(=O)O)cccc32)cc1 (centres undefined)	1	2	12	12	2	/	/	/	/
Cc1cc(C)c2nc(NNC(=O)c3cc(-c4cccs4)nc4ccccc34)sc2c1	26	3	56*	-1	16	35*	50*	11	9
